Reference: ChEMBL document CHEMBL2202989, “New adamantane phenylalkylamines with σ-receptor binding affinity and anticancer activity, associated with putative antagonism of neuropathic pain” (J Med Chem, 2012)

Tests used:
Type in all cases: functional
BXPC-3 [1] = experiment: Cell cycle arrest in human BxPC3 cells assessed as accumulation at S phase at 15 uM after 24 hrs using propidium iodide staining by FACS analysis (reference value: 33 %)
Summary of the method: (§1)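 Cells were plated 24 h before treatment and exposed for 24 h at final 0.5, 5, 15 and 50 μM in 0.5% DMSO, against vehicle-treated controls. Cells were then trypsinised and fixed in cold ethanol for 3 h at 4 °C. They were stained in a mix of RNase (200 μg/mL) and PI (1 mg/mL) for 45 min at room temperature in the dark. Flow cytometry used 488 nm excitation and 10 000 gated cells. Phase percentages were assigned from DNA content.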

BXPC-3 [2] = experiment: Cell cycle arrest in human BxPC3 cells assessed as accumulation at S phase at 0.5 uM after 24 hrs using propidium iodide staining by FACS analysis (reference value: 33 %); summary of the method: as §1
BXPC-3 [3] = experiment: Cell cycle arrest in human BxPC3 cells assessed as accumulation at G1 phase at 5 uM after 24 hrs using propidium iodide staining by FACS analysis (reference value: 41 %); summary of the method: as §1
OVCAR-5 [4] = experiment: Growth inhibition of human OVCAR5 cells after 48 hrs by SRB assay; settings: OVCAR-5, 48 h
Summary of the method: (§2)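 Cells grown in RPMI 1640 with 5% heat-inactivated FCS, 2 mM L-glutamine and antibiotics, 37 °C, 5% CO2. Seeded at 3500–30000 cells/well and left 24 h before dosing. DMSO solutions added at 10-fold dilutions from 100 to 0.01 μM for 48 h. Cells TCA-fixed and SRB-stained, absorbance read at 540 nm; GI50 derived against the time-zero plate.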

HCT-116 = experiment: Growth inhibition of human HCT116 cells after 48 hrs by SRB assay; settings: HCT-116, 48 h; summary of the method: as §2
PC-3 [5] = experiment: Antitumor activity against human PC3 cells xenografted in SCID mouse assessed as tumor growth inhibition at 55 mg/kg, ip administered 5 consecutive days in a week for two cycles measured after 2 cycles relative to control; settings: PC-3, ip, route intraperitoneal, read-out: TGI
Summary of the method: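 PC3 xenografts were grown in SCID mice (10^6 cells per inoculum), 14 mice (28 tumors) per group, dosed ip from about 100 mm3. The test agent was given in 5% Tween 80; paclitaxel was given in Cremophor diluted in saline, with a vehicle of 1:1 ethanol/Cremophor diluted 1:3 in saline. Volume and %ΔT/ΔC were derived from caliper readings twice weekly. Occurrence of primary tumors and of axillary and bone metastases was scored (n = 7). Two-tailed t test.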

OVCAR-5 [6] = experiment: Antitumor activity against human OVCAR5 cells xenografted in SCID mouse assessed as primary tumor growth inhibition at 55 mg/kg, ip administered 5 consecutive days in a week for two cycles measured after 2 cycles relative to control; settings: OVCAR-5, ip, route intraperitoneal, read-out: TGI
Summary of the method: (§3)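 SCID mice carried OVCAR5 xenografts (10^6 cells per inoculum), 16 mice (32 tumors) per group, with ip dosing in 5% Tween 80 from a tumor volume of about 100 mm3. Caliper volume was measured twice weekly and %ΔT/ΔC derived. At termination, primary tumors were weighed and secondary metastases were scored at axillary and bone sites (n = 7−8). Two-tailed t test.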

OVCAR-5 [7] = experiment: Antitumor activity against human OVCAR5 cells xenografted in SCID mouse assessed as tumor growth inhibition at 55 mg/kg, ip administered 5 consecutive days in a week for two cycles measured after 2 cycles relative to control; settings: OVCAR-5, ip, route intraperitoneal, read-out: TGI; summary of the method: as §3
PC-3 [8] = experiment: Induction of apoptosis in human PC3 cells assessed as cleaved caspase3 containing cells at 0.5 uM by antibody-based FACS analysis (reference value: 3.2 %)
IGROV-1 [9] = experiment: Induction of apoptosis in human IGROV1 cells assessed as cleaved caspase3 containing cells at 15 uM by antibody-based FACS analysis (reference value: 3.9 %)
PC-3 [10] = experiment: Induction of apoptosis in human PC3 cells assessed as total apoptotic death at 15 uM using annexin V/7-AAD by FACS analysis (reference value: 8 %)
Summary of the method: (§4)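 Cells plated 24 h before treatment, then exposed 24 h to 0.5, 5, 15 or 50 μM compound (final DMSO 0.5%); vehicle controls included. Cells scraped and stained with annexin V-FITC and 7-AAD for 15 min on ice in the dark. Flow cytometry with 488 nm excitation, 10,000 gated cells. Early apoptosis was annexin V+/7-AAD−, late was annexin V+/7-AAD+.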

PC-3 [11] = experiment: Induction of apoptosis in human PC3 cells assessed as late apoptosis at 15 uM using annexin V/7-AAD by FACS analysis (reference value: 3 %); summary of the method: as §4
PC-3 [12] = experiment: Induction of apoptosis in human PC3 cells assessed as late apoptosis at 5 uM using annexin V/7-AAD by FACS analysis (reference value: 3 %)
PC-3 [13] = experiment: Induction of apoptosis in human PC3 cells assessed as early apoptosis at 5 uM using annexin V/7-AAD by FACS analysis (reference value: 5 %); summary of the method: as §4
IGROV-1 [14] = experiment: Induction of apoptosis in human IGROV1 cells assessed as early apoptosis at 50 uM using annexin V/7-AAD by FACS analysis (reference value: 9 %)
IGROV-1 [15] = experiment: Induction of apoptosis in human IGROV1 cells assessed as early apoptosis at 0.5 uM using annexin V/7-AAD by FACS analysis (reference value: 9 %)
PC-3 [16] = experiment: Cell cycle arrest in human PC3 cells assessed as accumulation at >G2/M phase at 50 uM after 24 hrs using propidium iodide staining by FACS analysis (reference value: 6 %)
PC-3 [17] = experiment: Cell cycle arrest in human PC3 cells assessed as accumulation at G2 phase at 15 uM after 24 hrs using propidium iodide staining by FACS analysis (reference value: 12 %)
PC-3 [18] = experiment: Cell cycle arrest in human PC3 cells assessed as accumulation at G1 phase at 5 uM after 24 hrs using propidium iodide staining by FACS analysis (reference value: 36 %)
IGROV-1 [19] = experiment: Cell cycle arrest in human IGROV1 cells assessed as accumulation at S phase at 15 uM after 24 hrs using propidium iodide staining by FACS analysis (reference value: 29 %)
IGROV-1 [20] = experiment: Cell cycle arrest in human IGROV1 cells assessed as accumulation at S phase at 0.5 uM after 24 hrs using propidium iodide staining by FACS analysis (reference value: 29 %)
IGROV-1 [21] = experiment: Cell cycle arrest in human IGROV1 cells assessed as accumulation at sub G1 phase at 50 uM after 24 hrs using propidium iodide staining by FACS analysis (reference value: 4 %)
IGROV-1 [22] = experiment: Cell cycle arrest in human IGROV1 cells assessed as accumulation at sub G1 phase at 5 uM after 24 hrs using propidium iodide staining by FACS analysis (reference value: 4 %)
BXPC-3 [23] = experiment: Cell cycle arrest in human BxPC3 cells assessed as accumulation at >G2/M phase at 5 uM after 24 hrs using propidium iodide staining by FACS analysis (reference value: 6 %); summary of the method: as §1
BXPC-3 [24] = experiment: Cell cycle arrest in human BxPC3 cells assessed as accumulation at G2 phase at 50 uM after 24 hrs using propidium iodide staining by FACS analysis (reference value: 12 %); summary of the method: as §1
[25] = read-out: LC50 (the source's name)

## CN1CCN(CCCc2ccc(C(c3ccccc3)C34CC5CC(CC(C5)C3)C4)cc2)CC1 (centres undefined)
BXPC-3 [1]
  Activity: 27%
BXPC-3 [2]
  Activity: 31%
BXPC-3 [3]
  Activity: 53%
OVCAR-5 [4]
  GI50: 3.6 µM
  TGI: 6.9 µM
OVCAR-5 [4]; [25]
  CC50: 0.0102 µM
HCT-116
  GI50: 3.38 µM
  TGI: 6.05 µM
HCT-116; [25]
  CC50: 0.00873 µM
PC-3 [5]
  inhibition in vivo at 55 mg/kg: 48%
OVCAR-5 [6]
  inhibition in vivo at 55 mg/kg: 46.9%
OVCAR-5 [7]
  inhibition in vivo at 55 mg/kg: 44.5%
PC-3 [8]
  Activity: 1.7%
IGROV-1 [9]
  Activity: 61.4%
PC-3 [10]
  Activity: 16%
PC-3 [11]
  Activity: 7%
PC-3 [12]
  Activity: 2%
PC-3 [13]
  Activity: 5%
IGROV-1 [14]
  Activity: 40%
IGROV-1 [15]
  Activity: 8%
PC-3 [16]
  Activity: 17%
PC-3 [17]
  Activity: 11%
PC-3 [18]
  Activity: 36%
IGROV-1 [19]
  Activity: 25%
IGROV-1 [20]
  Activity: 26%
IGROV-1 [21]
  Activity: 18%
IGROV-1 [22]
  Activity: 4%
BXPC-3 [23]
  Activity: 5%
BXPC-3 [24]
  Activity: 9%
